In publication PMC7507839 (Investigational new drugs, 2018):
Entries after “also recorded” stand apart in the source; their conditions may differ.

How the values were obtained:
[1] = system: non-small cell lung cancer cell lines; settings: high c-Met expressing cell lines; cited from earlier work
[2] = system: GTL-16 xenograft; settings: twice-daily 100 mg/kg orally, cited from earlier work
[3] = system: c-Met; settings: GTL-16 gastric cancer cells, cited from earlier work
[4] = system: c-Met; settings: A549 non-small cell lung carcinoma cell line; cited from earlier work
[5] = system: ovarian cancer cell lines; settings: with paclitaxel + carboplatin, multiple ovarian cancer cell lines; cited from earlier work
[6] = system: gastric and non-small cell lung cell lines; settings: a number of cell lines; most pronounced in gastric and non-small cell lung cell lines; cited from earlier work
[7] = system: tyrosine kinases; settings: cited from earlier work
[8] = system: metastatic or locally advanced solid tumors; experiment: anti-tumor activity; format: in vivo, human
Summary of the method: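 Adults with histologically confirmed metastatic or locally advanced solid tumors lacking standard therapy, ECOG 0–1, received test compound twice daily from 50 mg in escalating cohorts. Cycle 1 was 14 days followed by a 1-week holiday, cycles 2–4 were 14 days, and cycles from 5 on were 28 days. RECIST 1.0 imaging at end of cycle 4, then every two cycles. All patients dosed at least once analysed.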

[9] = plasma pharmacokinetics in patients; format: in vivo, human
[10] = system: patients with metastatic or locally advanced solid tumors; experiment: Phase I dose escalation: safety, DLT, MTD; format: in vivo
[11] = system: c-Met; settings: read-out: IC50 towards c-Met; cited from earlier work
[12] = system: medullary thyroid cancer; settings: monotherapy; cited from earlier work
[13] = Dose Level 5, 550 mg BID, Fatigue
[14] = Dose Level 6, 750 mg BID, Nausea
[15] = Dose Level 7, 1050 mg BID, Nausea
[16] = Dose Level 7, 1050 mg BID, Vomiting
[17] = Dose Level 8, 1500 mg BID, Elevated ALT
[18] = Dose Level 8, 1500 mg BID, Elevated AST
[19] = Dose Level 8, 1500 mg BID, Elevated Amylase
[20] = Dose Level 8, 1500 mg BID, Hypokalaemia

Cn1cc(-c2cnc3ccc4ccc(CS(=O)(=O)NCc5ccccn5)cc4c(=O)c3c2)cn1 [MK-8033, 1-[3-(1-methyl-1H-pyrazol-4-yl)-5-oxo-5H-benzo[4,5]cyclohepta[1,2-b]pyridin-7-yl] -N-(pyridin-2-ylmethyl)methanesulfonamide]
radiosensitization [1]: radiosensitized | plasma concentrations relative to IC50 for target inhibition ([2]; mice): exceeding the IC50 for target inhibition for 24 h/day | tolerability ([2]; mice): well-tolerated | pathway activation and tumor growth [2]: inhibited | autophosphorylation of c-Met in the C-terminal docking site ([3]; constitutively activated c-MET): potently inhibited | downstream signaling events such as ERK1/2 and AKT [3]: inhibited | HGF-induced phosphorylation of c-Met [4]: inhibited | phosphorylation of AKT and ERK1/2 [4]: inhibited | cell growth inhibition in combination with chemotherapy [5]: synergized | IC50 for proliferation [6]: sub-micromolar | selectivity [7]: target multiple tyrosine kinases | median progression-free survival (PFS) ([8]; 95% confidence interval 42–115 days): 57 days | PFS rate ([8]; at 6 weeks): 80.4% | PFS rate ([8]; at 12 weeks): 15.2% | patients with stable disease (SD), % ([8]; best response): 18.2% | patients with partial response (PR) ([8]; endometrioid adenocarcinoma): One | patients with best response of progressive disease (PD), % ([8]; human, in vivo): 71.7% | PFS of the responding patient ([8]; patient with endometrioid adenocarcinoma): 846 days | max concentration versus dose ([9]; 50 to 1500 mg BID, dose proportionality not assessable): appears to increase with dose | Day 14/Day 1 geometric mean accumulation ratios for Cmax ([9]; 200 to 1500 mg BID dose range, not conclusive): 1.2 to 4.2 | impact of co-administered omeprazole on steady state Cmax, AUC0–12h and Tmax ([9]; Part C, 770 mg BID with or without 20 mg omeprazole, two patients): no effect; also recorded: does not appear to strongly impact | Tmax ([9]; human, plasma, oral): 1 to 3 h | No. of Subjects with a DLT ([10]; Dose Level 1 (n = 1), 50 mg BID, Total): 0 | No. of Subjects with a DLT ([10]; Dose Level 2 (n = 1), 100 mg BID, Total): 0 | No. of Subjects with a DLT ([10]; Dose Level 3 (n = 3), 200 mg BID, Total): 0 | No. of Subjects with a DLT ([10]; Dose Level 4 (n = 4), 400 mg BID, Total): 0 | No. of Subjects with a DLT ([10]; Dose Level 5 (n = 7), 550 mg BID, Fatigue): 1 | No. of Subjects with a DLT ([10]; Dose Level 5 (n = 7), 550 mg BID, Total): 1 | Number of DLTs Grade 1 [10, 13]: 0 | Number of DLTs Grade 2 [10, 13]: 0 | Number of DLTs Grade 3 [10, 13]: 1 | Number of DLTs Grade 4 [10, 13]: 0 | No. of Subjects with a DLT ([10]; Dose Level 6 (n = 18), 750 mg BID, Nausea): 1 | No. of Subjects with a DLT ([10]; Dose Level 6 (n = 18), 750 mg BID, Total): 1 | Number of DLTs Grade 1 [10, 14]: 0 | Number of DLTs Grade 2 [10, 14]: 1 | Number of DLTs Grade 3 [10, 14]: 0 | Number of DLTs Grade 4 [10, 14]: 0 | No. of Subjects with a DLT ([10]; Dose Level 7 (n = 6), 1050 mg BID, Nausea): 2 | No. of Subjects with a DLT ([10]; Dose Level 7 (n = 6), 1050 mg BID, Total): 2 | No. of Subjects with a DLT ([10]; Dose Level 7 (n = 6), 1050 mg BID, Vomiting): 2 | Number of DLTs Grade 1 [10, 15]: 0 | Number of DLTs Grade 2 [10, 15]: 0 | Number of DLTs Grade 3 [10, 15]: 2 | Number of DLTs Grade 4 [10, 15]: 0 | Number of DLTs Grade 1 [10, 16]: 0 | Number of DLTs Grade 2 [10, 16]: 1 | Number of DLTs Grade 3 [10, 16]: 1 | Number of DLTs Grade 4 [10, 16]: 0 | No. of Subjects with a DLT ([10]; Dose Level 8 (n = 3), 1500 mg BID, Elevated ALT): 1 | No. of Subjects with a DLT ([10]; Dose Level 8 (n = 3), 1500 mg BID, Elevated AST): 1 | No. of Subjects with a DLT ([10]; Dose Level 8 (n = 3), 1500 mg BID, Elevated Amylase): 1 | No. of Subjects with a DLT ([10]; Dose Level 8 (n = 3), 1500 mg BID, Hypokalaemia): 1 | No. of Subjects with a DLT ([10]; Dose Level 8 (n = 3), 1500 mg BID, Total): 2 | Number of DLTs Grade 1 [10, 17]: 0 | Number of DLTs Grade 2 [10, 17]: 0 | Number of DLTs Grade 3 [10, 17]: 1 | Number of DLTs Grade 4 [10, 17]: 0 | Number of DLTs Grade 1 [10, 18]: 0 | Number of DLTs Grade 2 [10, 18]: 0 | Number of DLTs Grade 3 [10, 18]: 1 | Number of DLTs Grade 4 [10, 18]: 0 | Number of DLTs Grade 1 [10, 19]: 0 | Number of DLTs Grade 2 [10, 19]: 0 | Number of DLTs Grade 3 [10, 19]: 1 | Number of DLTs Grade 4 [10, 19]: 0 | Number of DLTs Grade 1 [10, 20]: 0 | Number of DLTs Grade 2 [10, 20]: 0 | Number of DLTs Grade 3 [10, 20]: 0 | Number of DLTs Grade 4 [10, 20]: 1 | No. of Subjects with a DLT ([10]; Part C - (n = 3), 750 mg BID, Total): 0 | patients who died during the study ([10]; determined by investigators to be unrelated to MK-8033): Five | maximum tolerated dose (MTD) ([10]; dose level 6, oral): 750 mg BID | recommended phase II dose (RP2D) ([10]; dose level 6, acute and chronic toxicity, TITE-CRM): 750 mg BID | Alopecia, All Grades, % ([10]; treatment-related, n = 46): 19.6% | Anorexia, All Grades, % ([10]; treatment-related, n = 46): 17.4% | Decreased Hemoglobin, All Grades, % ([10]; treatment-related, n = 46): 6.5% | Decreased Hemoglobin, Grade ≥ 3, % ([10]; treatment-related, n = 46): 2.2% | Diarrhea, All Grades, % ([10]; treatment-related, n = 46): 6.5% | Dysgeusia, All Grades, % ([10]; treatment-related, n = 46): 8.7% | Dyspepsia, All Grades, % ([10]; treatment-related, n = 46): 6.5% | Dyspepsia, Grade ≥ 3, % ([10]; treatment-related, n = 46): 4.3% | Elevated ALT, All Grades, % ([10]; treatment-related, n = 46): 17.4% | Elevated ALT, Grade ≥ 3, % ([10]; treatment-related, n = 46): 2.2% | Elevated AST, All Grades, % ([10]; treatment-related, n = 46): 10.9% | Elevated AST, Grade ≥ 3, % ([10]; treatment-related, n = 46): 2.2% | Elevated Amylase, All Grades, % ([10]; treatment-related, n = 46): 6.5% | Elevated Amylase, Grade ≥ 3, % ([10]; treatment-related, n = 46): 4.3% | Elevated Creatinine, All Grades, % ([10]; treatment-related, n = 46): 13.0% | Elevated Lipase, All Grades, % ([10]; treatment-related, n = 46): 6.5% | Elevated Lipase, Grade ≥ 3, % ([10]; treatment-related, n = 46): 4.3% | Fatigue, All Grades, % ([10]; treatment-related, n = 46): 28.3% | Fatigue, Grade ≥ 3, % ([10]; treatment-related, n = 46): 2.2% | Headache, All Grades, % ([10]; treatment-related, n = 46): 6.5% | Hypokalemia, All Grades, % ([10]; treatment-related, n = 46): 6.5% | Hypokalemia, Grade ≥ 3, % ([10]; treatment-related, n = 46): 2.2% | Lymphopenia, All Grades, % ([10]; treatment-related, n = 46): 8.7% | Lymphopenia, Grade ≥ 3, % ([10]; treatment-related, n = 46): 4.3% | Nausea, All Grades, % ([10]; treatment-related, n = 46): 21.7% | Nausea, Grade ≥ 3, % ([10]; treatment-related, n = 46): 4.3% | Vomiting, All Grades, % ([10]; treatment-related, n = 46): 13.0% | Vomiting, Grade ≥ 3, % ([10]; treatment-related, n = 46): 2.2% | IC50 [11]: 1 nM

COc1cc2nccc(Oc3ccc(NC(=O)C4(C(=O)Nc5ccc(F)cc5)CC4)cc3)c2cc1OC [cabozantinib]
response rate [12]: 49% | IC50 [11]: 1.3 nM

O=C1NC(=O)[C@@H](c2cn3c4c(cccc24)CCC3)[C@@H]1c1c[nH]c2ccccc12 [tivantinib, reference compound]
selectivity [7]: only binds to c-Met | IC50 [11]: 100 nM
